The source made the active and inactive calls. The calls are words filed in the database; no cut-off is given here.
Legend:
Acetylcholinesterase = Acetylcholinesterase (Homo sapiens, UniProt P22303); experiment: Inhibition of human recombinant AChE using acetylthiocholine iodide as substrate preincubated for 20 mins prior to substrate addition by Ellman's method
Summary of the method: (§1)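 Ellman method with acetylthiocholine iodide (AChE) or butyrylthiocholine iodide (BuChE) as substrate. Enzyme and inhibitor preincubated 20 min at 37 °C before substrate addition. Blanks without enzyme corrected for non-enzymatic hydrolysis. Five inhibitor concentrations giving 20-80% inhibition. IC50 from linear regression of % inhibition vs log final concentration. Mean of two or three independent measurements, each in triplicate.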

Cannabinoid receptor 1 [1] = molecular target: T1, Cannabinoid receptor 1 (Homo sapiens, UniProt P21554); experiment: Displacement of [3H]CP-55940 from human recombinant CB1 receptor expressed in HEK293 cells after 90 mins; assay type: cell-based
Summary of the method: (§2)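 Membranes from HEK-293 cells stably expressing human recombinant CB1 (Bmax 2.5 pmol/mg) or CB2 (Bmax 4.7 pmol/mg). Incubated with [3H]-CP-55,940 (CB1 0.14 nM, Kd 0.18 nM; CB2 0.084 nM, Kd 0.31 nM) and increasing compound concentrations for 90 min at 30 °C. Non-specific binding defined with 10 […] 55212-2. IC50 by non-linear regression, converted to Ki by Cheng-Prusoff. Means of at least n = 3.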

Cannabinoid receptor 2 [2] = molecular target: T2, Cannabinoid receptor 2 (Homo sapiens, UniProt P34972); experiment: Displacement of [3H]CP-55940 from human recombinant CB2 receptor expressed in HEK293 cells after 90 mins; assay type: cell-based; summary of the method: as §2
Cholinesterase = Cholinesterase (Homo sapiens, UniProt P06276); experiment: Inhibition of human serum BuChE using butyrylthiocholine iodide as substrate preincubated for 20 mins prior to substrate addition by Ellman's method; summary of the method: as §1
[3] = Inhibition of amyloid beta (25 to 35) fibril formation at 10 uM incubated up to 6 hrs by UV-Vis spectrophotometric analysis
Summary of the method: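 Aβ25-35 at 100 μM final, in 10 mM phosphate buffer pH 7.2, sonicated 1 min on addition. Compound added in MeOH at 10 μM final, with curcumin reference alongside. Polymerization followed by UV-vis at 190-380 nm over 0-6 h. Spectra of compound alone were subtracted. At least three independent runs.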

Cannabinoid receptor 1 [4] = molecular target: T1, Cannabinoid receptor 1; experiment: Displacement of [3H]CP-55940 from human recombinant CB1 receptor expressed in HEK293 cells at 10 uM after 90 mins; assay type: cell-based
Summary of the method: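 Membranes from HEK-293 cells stably expressing human recombinant CB1 or CB2 were incubated with [³H]-CP-55,940 (0.14 nM for CB1; 0.084 nM for CB2) plus test compound for 90 min at 30 °C. Non-specific binding was defined with WIN 55212-2. Percent displacement of bound radioligand at the maximum tested concentration is reported. At least n = 3 experiments.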

Cannabinoid receptor 2 [5] = molecular target: T2, Cannabinoid receptor 2; experiment: Displacement of [3H]CP-55940 from human recombinant CB2 receptor expressed in HEK293 cells at 10 uM after 90 mins; assay type: cell-based
[6] = Inhibition of amyloid beta (25 to 35) fibril formation incubated up to 6 hrs by UV-Vis spectrophotometric analysis
Summary of the method: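 Aβ25-35, sonicated 1 min, was mixed in 10 mM phosphate buffer (pH 7.2) with compound added in MeOH, on ice. Polymerization was followed by UV-visible spectroscopy at 190–380 nm over 0–6 h. Compound-alone spectra were subtracted, and peptide-alone and curcumin controls were run in parallel. IC50 (0.1–50 range) came from a sigmoidal least-squares fit. At least three independent runs.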

SH-SY5Y [7] = experiment: Neuroprotective effect in human SH-SY5Y cells assessed as inhibition of amyloid beta (25 to 35)-induced ROS production at 30 uM after 3 hrs by DHE-based fluorimetric analysis; assay type: functional, cell-based
Summary of the method: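 SH-SY5Y cells were seeded at 1 × 10⁴/well on culture slides for 24 h and treated with Aβ25-35 with or without compound for 3 h. ROS was measured with DHE loaded for 15 min in the dark, then 1 h in serum-free DMEM at 37 °C. Fluorescence microscopy covered four random fields of 50–100 cells each, scored as densitometry per cell versus untreated cells. Mean ± SD of three experiments.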

SH-SY5Y [8] = experiment: Neuroprotective activity in human SH-SY5Y cells assessed as inhibition of amyloid beta (25 to 35)-induced cytotoxicity at 30 uM after 3 hrs by MTT assay; assay type: functional
Summary of the method: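 SH-SY5Y cells in DMEM with 10% FBS were seeded at 3 × 10⁴/well for 24 h. They were exposed for 3 h at 37 °C to HFIP-pretreated unaggregated Aβ25-35 with or without compound (1–30 range). Viability was read by MTT (5 mg/mL, 2 h; isopropanol; 570/690 nm) as % of untreated control. Percentage protection is given at the highest concentration. Mean ± SD of at least two experiments.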

[9] = molecular target: Amyloid-beta precursor protein (Homo sapiens) (UniProt P05067); experiment: Inhibition of amyloid beta (25 to 35) binding to plasma membrane surface of human Sh-SY5Y cells at 30 uM after 30 mins by congo red-based spectrophotometry; assay type: cell-based
Summary of the method: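 SH-SY5Y cells were seeded at 5 × 10³/well for 24 h, then given fresh medium with Aβ25-35 and compound for 10, 20 and 30 min. After two PBS washes, bound peptide was stained with Congo red in PBS for 20 min. Absorbance was read at 540 nm and expressed as % of untreated cells.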

Sequence of Cholinesterase (P06276 whole entry): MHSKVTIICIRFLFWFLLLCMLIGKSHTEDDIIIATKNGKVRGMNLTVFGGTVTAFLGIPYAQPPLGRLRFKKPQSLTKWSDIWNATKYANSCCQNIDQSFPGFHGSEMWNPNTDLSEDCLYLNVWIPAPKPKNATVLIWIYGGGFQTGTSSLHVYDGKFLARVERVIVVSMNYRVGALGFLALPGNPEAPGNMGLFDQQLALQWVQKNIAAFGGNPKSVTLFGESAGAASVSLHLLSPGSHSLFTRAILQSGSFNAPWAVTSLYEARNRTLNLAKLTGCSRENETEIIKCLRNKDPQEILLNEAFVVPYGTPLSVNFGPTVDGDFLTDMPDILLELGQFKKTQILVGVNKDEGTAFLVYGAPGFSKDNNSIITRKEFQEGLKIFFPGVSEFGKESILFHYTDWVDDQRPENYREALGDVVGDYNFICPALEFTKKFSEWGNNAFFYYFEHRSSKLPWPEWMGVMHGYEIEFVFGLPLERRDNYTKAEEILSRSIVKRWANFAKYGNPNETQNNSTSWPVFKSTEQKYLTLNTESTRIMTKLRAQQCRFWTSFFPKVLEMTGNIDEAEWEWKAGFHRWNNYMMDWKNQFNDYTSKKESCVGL
Sequence of Acetylcholinesterase (P22303 whole entry): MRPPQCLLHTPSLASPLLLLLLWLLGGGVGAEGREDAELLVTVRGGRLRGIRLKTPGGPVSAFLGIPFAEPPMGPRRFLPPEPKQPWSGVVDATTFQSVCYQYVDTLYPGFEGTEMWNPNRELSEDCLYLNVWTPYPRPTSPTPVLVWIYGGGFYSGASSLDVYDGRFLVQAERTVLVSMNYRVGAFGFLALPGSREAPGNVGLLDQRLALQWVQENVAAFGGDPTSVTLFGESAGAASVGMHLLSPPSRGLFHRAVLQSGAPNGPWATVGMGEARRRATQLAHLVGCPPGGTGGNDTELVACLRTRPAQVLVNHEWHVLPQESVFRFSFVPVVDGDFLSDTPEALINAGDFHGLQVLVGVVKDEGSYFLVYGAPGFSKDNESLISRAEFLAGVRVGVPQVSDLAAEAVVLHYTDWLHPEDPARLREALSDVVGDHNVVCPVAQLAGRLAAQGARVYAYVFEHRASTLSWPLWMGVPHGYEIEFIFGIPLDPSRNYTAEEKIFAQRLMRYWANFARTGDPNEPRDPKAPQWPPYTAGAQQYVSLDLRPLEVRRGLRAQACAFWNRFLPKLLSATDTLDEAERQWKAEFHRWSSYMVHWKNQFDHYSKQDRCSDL
T1 sequence (P21554 whole entry): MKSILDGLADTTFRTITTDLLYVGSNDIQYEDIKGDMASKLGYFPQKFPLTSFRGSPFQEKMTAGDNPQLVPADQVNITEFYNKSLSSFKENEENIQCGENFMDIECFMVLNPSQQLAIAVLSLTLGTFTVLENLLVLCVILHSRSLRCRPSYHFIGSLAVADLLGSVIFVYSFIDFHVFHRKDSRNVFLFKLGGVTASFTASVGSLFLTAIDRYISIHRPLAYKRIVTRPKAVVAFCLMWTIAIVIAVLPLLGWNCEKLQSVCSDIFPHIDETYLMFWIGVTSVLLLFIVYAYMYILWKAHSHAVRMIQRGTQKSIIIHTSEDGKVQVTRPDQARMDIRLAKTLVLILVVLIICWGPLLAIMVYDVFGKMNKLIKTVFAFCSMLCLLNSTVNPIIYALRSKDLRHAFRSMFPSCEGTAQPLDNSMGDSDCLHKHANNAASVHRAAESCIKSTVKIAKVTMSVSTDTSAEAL
T2 sequence (P34972 whole entry): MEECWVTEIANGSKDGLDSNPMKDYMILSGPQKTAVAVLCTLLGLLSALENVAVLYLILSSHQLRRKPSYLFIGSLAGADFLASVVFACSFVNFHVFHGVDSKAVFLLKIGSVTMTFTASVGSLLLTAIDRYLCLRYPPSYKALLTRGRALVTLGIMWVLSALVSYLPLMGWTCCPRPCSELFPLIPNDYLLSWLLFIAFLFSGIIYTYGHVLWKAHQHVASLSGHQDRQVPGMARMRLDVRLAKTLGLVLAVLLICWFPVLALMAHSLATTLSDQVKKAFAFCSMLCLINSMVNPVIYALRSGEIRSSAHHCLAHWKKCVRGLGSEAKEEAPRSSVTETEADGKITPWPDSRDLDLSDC
Sequence of Amyloid-beta precursor protein (Homo sapiens) (P05067 whole entry): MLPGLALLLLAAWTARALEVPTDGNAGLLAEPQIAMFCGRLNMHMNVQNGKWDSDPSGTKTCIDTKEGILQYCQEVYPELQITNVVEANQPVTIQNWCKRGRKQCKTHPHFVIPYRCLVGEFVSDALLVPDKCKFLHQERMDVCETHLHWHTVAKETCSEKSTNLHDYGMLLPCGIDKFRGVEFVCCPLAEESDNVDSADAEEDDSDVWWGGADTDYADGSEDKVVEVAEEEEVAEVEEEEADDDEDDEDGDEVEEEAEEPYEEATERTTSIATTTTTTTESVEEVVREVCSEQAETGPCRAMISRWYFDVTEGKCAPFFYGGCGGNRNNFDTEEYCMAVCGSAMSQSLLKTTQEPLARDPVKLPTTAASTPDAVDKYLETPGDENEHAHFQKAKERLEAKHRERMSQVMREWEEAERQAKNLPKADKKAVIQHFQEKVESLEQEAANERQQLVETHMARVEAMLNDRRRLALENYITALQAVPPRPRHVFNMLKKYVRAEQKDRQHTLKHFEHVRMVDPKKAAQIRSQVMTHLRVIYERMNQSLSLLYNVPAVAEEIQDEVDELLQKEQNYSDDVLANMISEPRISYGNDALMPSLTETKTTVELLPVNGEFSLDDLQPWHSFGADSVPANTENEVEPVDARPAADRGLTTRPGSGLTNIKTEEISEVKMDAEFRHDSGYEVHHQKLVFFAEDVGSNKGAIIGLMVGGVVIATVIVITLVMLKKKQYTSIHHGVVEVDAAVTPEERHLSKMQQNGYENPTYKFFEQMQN

Structure (SMILES): COc1cccc(C(=O)c2c(-c3cccc(OCCCCCCCN(C)Cc4ccccc4)c3)oc3ccccc23)c1OC
- IC50 (Acetylcholinesterase): Not Active
- Activity (Cannabinoid receptor 1 [1]): inactive
- Activity (Cannabinoid receptor 2 [2]): inactive
- IC50 (Cholinesterase): 3.01 µM

Structure (SMILES): COc1cccc(C(=O)c2c(-c3cccc(OCCCCCCCN(C)Cc4ccccc4)c3)oc3ccccc23)c1
- IC50 (Acetylcholinesterase): Not Active
- Activity (Cannabinoid receptor 1 [1]): inactive
- Activity (Cannabinoid receptor 2 [2]): inactive
- IC50 (Cholinesterase): 1.37 µM

Structure (SMILES): CN(CCCCCOc1ccc(-c2cc3ccccc3o2)cc1)Cc1ccccc1
- IC50 (Acetylcholinesterase; read-out: IC50): 215 µM
- inhibition [3]: Active
- IC50 (Cholinesterase): 6.6 µM

Structure (SMILES): CCN(CC)Cc1cccc(C(=O)c2c(-c3ccc(OCCCCCCCN(C)Cc4ccccc4)cc3)oc3ccccc23)c1
- IC50 (Acetylcholinesterase; read-out: IC50): 53 µM
- inhibition [3]: Active
- EC50 (Cannabinoid receptor 1 [1]): > 10 µM
- Ki (Cannabinoid receptor 1 [1]): > 10 µM
- Activity (Cannabinoid receptor 1 [4]): 29.8%
- EC50 (Cannabinoid receptor 2 [2]): > 10 µM
- Ki (Cannabinoid receptor 2 [2]): > 10 µM
- IC50 (Cholinesterase): 3.18 µM
- Activity (Cannabinoid receptor 2 [5]): 47.3%

Structure (SMILES): CN(CCCOc1ccc(-c2cc3ccccc3o2)cc1)Cc1ccccc1
- IC50 (Acetylcholinesterase): Not Active
- inhibition [3]: Active
- IC50 (Cholinesterase): 136 µM

Structure (SMILES): Cc1ccc(C(=O)c2c(-c3cccc(OCCCCCCCN(C)Cc4ccccc4)c3)oc3ccccc23)cc1
- IC50 (Acetylcholinesterase): Not Active
- Activity (Cannabinoid receptor 1 [1]): inactive
- Activity (Cannabinoid receptor 2 [2]): inactive
- IC50 (Cholinesterase): 43.9 µM

Structure (SMILES): CCN(CC)Cc1ccc(C(=O)c2c(-c3ccc(OCCCCCCCN(C)Cc4ccccc4)cc3)oc3ccccc23)cc1
- IC50 (Acetylcholinesterase; read-out: IC50): 100 µM
- inhibition [3]: Active
- EC50 (Cannabinoid receptor 1 [1]): > 10 µM
- Ki (Cannabinoid receptor 1 [1]): > 10 µM
- Activity (Cannabinoid receptor 1 [4]): 47.7%
- EC50 (Cannabinoid receptor 2 [2]): 4.4 µM
- Ki (Cannabinoid receptor 2 [2]): 1.12 µM
- IC50 (Cholinesterase): 9.42 µM
- Activity (Cannabinoid receptor 2 [5]): 65.2%

Structure (SMILES): CCN(CC)CCOc1cccc(C(=O)c2c(-c3ccc(OCCCCCCCN(C)Cc4ccccc4)cc3)oc3ccccc23)c1
- IC50 (Acetylcholinesterase; read-out: IC50): 37.1 µM
- inhibition [3]: Active
- EC50 (Cannabinoid receptor 1 [1]): 6.38 µM
- Ki (Cannabinoid receptor 1 [1]): 2.57 µM
- Activity (Cannabinoid receptor 1 [4]): 76.5%
- EC50 (Cannabinoid receptor 2 [2]): 2.71 µM
- Ki (Cannabinoid receptor 2 [2]): 0.69 µM
- IC50 (Cholinesterase): 1.81 µM
- Activity (Cannabinoid receptor 2 [5]): 77.9%

Structure (SMILES): CN(CCCCCCCCCOc1ccc(-c2cc3ccccc3o2)cc1)Cc1ccccc1
- IC50 (Acetylcholinesterase): Not Active
- IC50 (Cholinesterase): 55.6 µM
- IC50 [6]: 5.5 µM

Structure (SMILES): COc1cc(OC)cc(C(=O)c2c(-c3cccc(OCCCCCCCN(C)Cc4ccccc4)c3)oc3ccccc23)c1
- IC50 (Acetylcholinesterase): Not Active
- Activity (Cannabinoid receptor 1 [1]): inactive
- Activity (Cannabinoid receptor 2 [2]): inactive
- IC50 (Cholinesterase): 0.048 µM

Structure (SMILES): CN(CCCCCCCOc1ccc(-c2oc3ccccc3c2C(=O)c2ccc(OCCN3CCOCC3)cc2)cc1)Cc1ccccc1
- IC50 (Acetylcholinesterase; read-out: IC50): 39 µM
- inhibition [3]: Active
- EC50 (Cannabinoid receptor 1 [1]): 1.37 µM
- Ki (Cannabinoid receptor 1 [1]): 0.55 µM
- Activity (Cannabinoid receptor 1 [4]): 83.1%
- EC50 (Cannabinoid receptor 2 [2]): 2.27 µM
- Ki (Cannabinoid receptor 2 [2]): 0.58 µM
- IC50 (Cholinesterase): 21 µM
- Activity (Cannabinoid receptor 2 [5]): 70.6%

Structure (SMILES): CN(CCCCCCCOc1ccc(-c2cc3ccccc3o2)cc1)Cc1ccccc1
- EC50 (Cannabinoid receptor 1 [1]): 6.95 µM
- Ki (Cannabinoid receptor 1 [1]): 2.8 µM
- Activity (Cannabinoid receptor 1 [4]): 57.8%
- EC50 (Cannabinoid receptor 2 [2]): > 10 µM
- Ki (Cannabinoid receptor 2 [2]): > 10 µM
- Activity (Cannabinoid receptor 2 [5]): 21.8%

Structure (SMILES): CN(CCCCCCCCOc1ccc(-c2cc3ccccc3o2)cc1)Cc1ccccc1
- IC50 (Acetylcholinesterase): Not Active
- inhibition [3]: Active
- IC50 (Cholinesterase): 7.47 µM

Structure (SMILES): CN(CCCCCCCOc1ccc(-c2oc3ccccc3c2C(=O)c2ccc3ccccc3c2)cc1)Cc1ccccc1
- IC50 (Acetylcholinesterase): Not Active
- EC50 (Cannabinoid receptor 1 [1]): > 10 µM
- Ki (Cannabinoid receptor 1 [1]): > 10 µM
- Activity (Cannabinoid receptor 1 [4]): 35.1%
- EC50 (Cannabinoid receptor 2 [2]): > 10 µM
- Ki (Cannabinoid receptor 2 [2]): > 10 µM
- IC50 (Cholinesterase): 89.1 µM
- Activity (Cannabinoid receptor 2 [5]): 6.87%

Structure (SMILES): COc1cc(/C=C/C(=O)CC(=O)/C=C/c2ccc(O)c(OC)c2)ccc1O [CURCUMIN]
- IC50 [6]: 10 µM

Structure (SMILES): COc1ccc(C(=O)c2c(-c3cccc(OCCCCCCCN(C)Cc4ccccc4)c3)oc3ccccc23)cc1OC
- IC50 (Acetylcholinesterase): Not Active
- Activity (Cannabinoid receptor 1 [1]): inactive
- Activity (Cannabinoid receptor 2 [2]): inactive
- IC50 (Cholinesterase): 2.51 µM

Structure (SMILES): COc1ccccc1C(=O)c1c(-c2cccc(OCCCCCCCN(C)Cc3ccccc3)c2)oc2ccccc12
- IC50 (Acetylcholinesterase): Not Active
- Activity (Cannabinoid receptor 1 [1]): inactive
- Activity (Cannabinoid receptor 2 [2]): inactive
- IC50 (Cholinesterase): 1.97 µM

Structure (SMILES): CN(CCCCCCCOc1ccc(-c2oc3ccccc3c2C(=O)c2ccccc2)cc1)Cc1ccccc1
- inhibition (SH-SY5Y [7]): Active
- inhibition at 30 µM (SH-SY5Y [8]): 58.2%
- inhibition [3]: 47%
- EC50 (Cannabinoid receptor 1 [1]): 0.79 µM
- Ki (Cannabinoid receptor 1 [1]): 0.32 µM
- Activity (Cannabinoid receptor 1 [4]): 8.72%
- EC50 (Cannabinoid receptor 2 [2]): > 10 µM
- Ki (Cannabinoid receptor 2 [2]): > 10 µM
- IC50 [6]: 12.5 µM
- inhibition [9]: Active
- Activity (Cannabinoid receptor 2 [5]): 47.3%

Structure (SMILES): CCN(CC)CCOc1ccc(C(=O)c2c(-c3ccc(OCCCCCCCN(C)Cc4ccccc4)cc3)oc3ccccc23)cc1
- IC50 (Acetylcholinesterase; read-out: IC50): 78 µM
- inhibition [3]: Active
- EC50 (Cannabinoid receptor 1 [1]): > 10 µM
- Ki (Cannabinoid receptor 1 [1]): > 10 µM
- Activity (Cannabinoid receptor 1 [4]): 35.2%
- EC50 (Cannabinoid receptor 2 [2]): 4.65 µM
- Ki (Cannabinoid receptor 2 [2]): 1.18 µM
- IC50 (Cholinesterase): 23 µM
- Activity (Cannabinoid receptor 2 [5]): 92%

Structure (SMILES): CN(CCCCCCCOc1ccc(-c2oc3ccccc3c2C(=O)c2cccc3ccccc23)cc1)Cc1ccccc1
- IC50 (Acetylcholinesterase; read-out: IC50): 101 µM
- inhibition [3]: 48%
- EC50 (Cannabinoid receptor 1 [1]): > 10 µM
- Ki (Cannabinoid receptor 1 [1]): > 10 µM
- Activity (Cannabinoid receptor 1 [4]): 13.8%
- EC50 (Cannabinoid receptor 2 [2]): > 10 µM
- Ki (Cannabinoid receptor 2 [2]): > 10 µM
- IC50 (Cholinesterase): 60.1 µM
- Activity (Cannabinoid receptor 2 [5]): 8.9%
